In ChEMBL document CHEMBL1148744, “Synthesis and antiviral and cytostatic evaluations of the new C-5 substituted pyrimidine and furo[2,3-d]pyrimidine 4',5'-didehydro-L-ascorbic acid derivatives” (J Med Chem, 2007):
Converted amounts (≈) assume the structure as drawn.

Assays:
[1] = Cytotoxicity against human HEL cells assessed as alteration in cell morphology; format: cell-based
Summary of the method: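 Confluent human embryonic lung (HEL) fibroblast cultures were exposed to a range of compound concentrations. Cells were examined microscopically for any detectable change in normal morphology. The minimum cytotoxic concentration (MCC) was the lowest concentration causing such a change.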

[2] = Cytotoxicity against human HEL cells assessed as reduction of cell growth; format: cell-based
Summary of the method: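 HEL cells were seeded at 5 × 10^3 cells/well and allowed to proliferate for 24 h. Medium with graded compound concentrations was then added, followed by 3 days at 37 °C. Cell number was counted with a Coulter counter.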

Human alphaherpesvirus 2 = assay: Antiviral activity against HSV2 G in HEL cells assessed as reduction of virus-induced cytopathogenicity; format: functional; details: Human alphaherpesvirus 2, G
Human alphaherpesvirus 3 [3] = assay: Antiviral activity against thymidine kinase-positive VZV OKA in human HEL cells after 7 days; format: functional, organism-based; details: Human alphaherpesvirus 3, OKA, 168 h
Human alphaherpesvirus 3 [4] = assay: Antiviral activity against thymidine kinase deficient VZV 07/1 in human HEL cells after 7 days; format: functional, organism-based; details: Human alphaherpesvirus 3, 07/1, HEL, 168 h
[5] = test system: Vesicular stomatitis virus; assay: Antiviral activity against VSV in HeLa cells assessed as reduction of virus-induced cytopathogenicity; format: functional
Human respirovirus 3 = assay: Antiviral activity against Parainfluenza 3 virus in Vero cells assessed as reduction of virus-induced cytopathogenicity; format: functional
[6] = test system: Mammalian orthoreovirus 1; assay: Antiviral activity against Reovirus 1 in Vero cells assessed as reduction of virus-induced cytopathogenicity; format: functional
[7] = test system: Respiratory syncytial virus; assay: Antiviral activity against RSV in HeLa cells assessed as reduction of virus-induced cytopathogenicity; format: functional; details: human respiratory syncytial virus
Sindbis virus = assay: Antiviral activity against Sindbis virus in Vero cells assessed as reduction of virus-induced cytopathogenicity; format: functional
Coxsackievirus B4 = assay: Antiviral activity against Coxsackie virus B4 in Vero cells assessed as reduction of virus-induced cytopathogenicity; format: functional; details: Enterovirus B
Punta Toro virus = assay: Antiviral activity against Punta Toro virus in Vero cells assessed as reduction of virus-induced cytopathogenicity; format: functional
Human alphaherpesvirus 1 = assay: Antiviral activity against HSV1 KOS in HEL cells assessed as reduction of virus-induced cytopathogenicity; format: functional; details: Human alphaherpesvirus 1, KOS
Human betaherpesvirus 5 [8] = assay: Antiviral activity against CMV AD169 in human HEL cells after 7 days; format: functional, organism-based; details: Human betaherpesvirus 5, AD169, HEL, 168 h
Summary of the method: (§1)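 Confluent HEL fibroblasts were infected at 100 PFU per well. After 2 h, residual virus was removed and cells were kept in MEM with serial compound concentrations for 7 days at 37 °C. Cytopathogenicity or plaques were scored microscopically after ethanol fixation and Giemsa staining.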

Human betaherpesvirus 5 [9] = assay: Antiviral activity against CMV Davis in human HEL cells after 7 days; format: functional, organism-based; details: Human betaherpesvirus 5, Davis, 168 h; summary of the method: as §1

SMILES: CCCCCC(O)C#Cc1cn(C/C=C2\OC(=O)C(OCc3ccccc3)=C2OCc2ccccc2)c(=O)[nH]c1=O (stereo unspecified)
- MCC [1]: ≥ 100 µM

SMILES: Nc1nc2c(ncn2COCCO)c(=O)[nH]1 [ACYCLOVIR]
- MCC [1]: > 1780 µM
- CC50 [2]: 545 µM
- MIC (Human alphaherpesvirus 2): 0.4 µM (≈ 0.0901 µg/mL)

SMILES: CCCCCCC#Cc1cn(C/C=C2\OC(=O)C(OCc3ccccc3)=C2OCc2ccccc2)c(=O)[nH]c1=O
- MCC [1]: 20 µM

SMILES: CCCCCc1cc2cn(C/C=C3\OC(=O)C(OCc4ccccc4)=C3OCc3ccccc3)c(=O)nc2o1
- MCC [1]: 100 µM

SMILES: C#CCCCc1cc2cn(C/C=C3\OC(=O)C(OCc4ccccc4)=C3OCc3ccccc3)c(=O)nc2o1
- MCC [1]: > 100 µM

SMILES: CCCCCc1ccc(-c2cc3cn(C/C=C4\OC(=O)C(OCc5ccccc5)=C4OCc4ccccc4)c(=O)nc3o2)cc1
- MCC [1]: ≥ 20 µM

SMILES: CCCCC#Cc1cn(C/C=C2\OC(=O)C(OCc3ccccc3)=C2OCc2ccccc2)c(=O)[nH]c1=O
- MCC [1]: ≥ 100 µM

SMILES: CCCCc1ccc(C#Cc2cn(C/C=C3\OC(=O)C(OCc4ccccc4)=C3OCc3ccccc3)c(=O)[nH]c2=O)cc1
- MCC [1]: 60 µM

SMILES: CCCCCCCCc1cc2cn(C/C=C3\OC(=O)C(OCc4ccccc4)=C3OCc3ccccc3)c(=O)nc2o1
- MCC [1]: 100 µM

SMILES: O=C1O/C(=C\Cn2cc3cc(-c4ccc(Br)cc4)oc3nc2=O)C(OCc2ccccc2)=C1OCc1ccccc1
- MCC [1]: ≥ 20 µM

SMILES: C#CCCCC#Cc1cn(C/C=C2\OC(=O)C(OCc3ccccc3)=C2OCc2ccccc2)c(=O)[nH]c1=O
- MCC [1]: ≥ 20 µM

SMILES: O=C1O/C(=C\Cn2cc3cc(CCc4ccccc4)oc3nc2=O)C(OCc2ccccc2)=C1OCc1ccccc1
- MCC [1]: 100 µM

SMILES: O=c1[nH]c(=O)n([C@H]2C[C@H](O)[C@@H](CO)O2)cc1/C=C/Br [BRIVUDINE]
- MCC [1]: ≥ 1200 µM
- CC50 [2]: 270 µM
- EC50 (Human alphaherpesvirus 3 [3]): 0.014 µM
- EC50 (Human alphaherpesvirus 3 [4]): 168 µM
- MIC [5]: > 250 µM
- MIC (Human respirovirus 3): > 250 µM
- MIC [6]: > 250 µM
- MIC (Human alphaherpesvirus 2): 10 µM (≈ 3.33 µg/mL)
- MIC [7]: > 250 µM
- MIC (Sindbis virus): > 250 µM
- MIC (Coxsackievirus B4): > 250 µM
- MIC (Punta Toro virus): > 250 µM

SMILES: NC(=O)c1ncn([C@@H]2O[C@H](CO)[C@@H](O)[C@H]2O)n1 [RIBAVIRIN]
- MIC [5]: > 250 µM
- MIC (Human respirovirus 3): 150 µM (≈ 36.6 µg/mL)
- MIC (Human alphaherpesvirus 1): 250 µM (≈ 61.1 µg/mL)
- MIC [6]: 150 µM (≈ 36.6 µg/mL)
- MIC (Human alphaherpesvirus 2): 250 µM (≈ 61.1 µg/mL)
- MIC [7]: 150 µM (≈ 36.6 µg/mL)
- MIC (Sindbis virus): > 250 µM
- MIC (Coxsackievirus B4): > 250 µM
- MIC (Punta Toro virus): 250 µM (≈ 61.1 µg/mL)

SMILES: CCCCc1cc2cn(C/C=C3\OC(=O)C(OCc4ccccc4)=C3OCc3ccccc3)c(=O)nc2o1
- MCC [1]: 20 µM

SMILES: Nc1ccn(C[C@@H](CO)OCP(=O)(O)O)c(=O)n1 [CIDOFOVIR]
- MCC [1]: ≥ 1270 µM
- CC50 [2]: 133 µM
- EC50 (Human betaherpesvirus 5 [8]): 0.67 µM
- EC50 (Human betaherpesvirus 5 [9]): 0.67 µM

SMILES: CCCCCc1ccc(C#Cc2cn(C/C=C3\OC(=O)C(OCc4ccccc4)=C3OCc3ccccc3)c(=O)[nH]c2=O)cc1
- MCC [1]: ≥ 4 µM

SMILES: CCCCc1ccc(-c2cc3cn(C/C=C4\OC(=O)C(OCc5ccccc5)=C4OCc4ccccc4)c(=O)nc3o2)cc1
- MCC [1]: ≥ 20 µM

SMILES: Nc1ncnc2c1ncn2C[C@H](O)CO [(S)-DHPA]
- MIC [5]: > 250 µM
- MIC (Human respirovirus 3): 50 µM (≈ 10.5 µg/mL)
- MIC [6]: 250 µM (≈ 52.3 µg/mL)
- MIC [7]: > 250 µM
- MIC (Sindbis virus): > 250 µM
- MIC (Coxsackievirus B4): > 250 µM
- MIC (Punta Toro virus): > 250 µM

SMILES: Cc1ccc(C#Cc2cn(C/C=C3\OC(=O)C(OCc4ccccc4)=C3OCc3ccccc3)c(=O)[nH]c2=O)cc1
- MCC [1]: 60 µM

SMILES: CCCCCCCCC#Cc1cn(C/C=C2\OC(=O)C(OCc3ccccc3)=C2OCc2ccccc2)c(=O)[nH]c1=O
- MCC [1]: 100 µM

SMILES: CCCCCC(O)c1cc2cn(C/C=C3\OC(=O)C(OCc4ccccc4)=C3OCc3ccccc3)c(=O)nc2o1 (stereo unspecified)
- MCC [1]: ≥ 100 µM

SMILES: Nc1nc2c(ncn2COC(CO)CO)c(=O)[nH]1 [GANCICLOVIR]
- MCC [1]: ≥ 1580 µM
- CC50 [2]: 262 µM
- EC50 (Human betaherpesvirus 5 [9]): 2.6 µM
- MIC (Human alphaherpesvirus 1): 0.032 µM (≈ 0.00817 µg/mL)
- MIC (Human alphaherpesvirus 2): 0.0064 µM (≈ 0.00163 µg/mL)

SMILES: CCCCCCc1cc2cn(C/C=C3\OC(=O)C(OCc4ccccc4)=C3OCc3ccccc3)c(=O)nc2o1
- MCC [1]: 100 µM

SMILES: CCCCCC#Cc1cn(C/C=C2\OC(=O)C(OCc3ccccc3)=C2OCc2ccccc2)c(=O)[nH]c1=O
- MCC [1]: 20 µM

SMILES: O=C1O/C(=C\Cn2cc(C#Cc3ccc(Br)cc3)c(=O)[nH]c2=O)C(OCc2ccccc2)=C1OCc1ccccc1
- MCC [1]: ≥ 4 µM

SMILES: Cc1ccc(-c2cc3cn(C/C=C4\OC(=O)C(OCc5ccccc5)=C4OCc4ccccc4)c(=O)nc3o2)cc1
- MCC [1]: 100 µM
